Measured values reported in ChEMBL document CHEMBL4152188, “Design, synthesis and biological evaluation of C(4) substituted monobactams as antibacterial agents against multidrug-resistant Gram-negative bacteria” (Eur J Med Chem, 2018).
Values after ≈ are worked out from the molar mass of the structure shown.

Experiments:
Type in all cases: functional
Escherichia coli [1] = test: Antibacterial activity against Escherichia coli isolate 210737 after 18 hrs by CLSI broth microdilution method; details: isolate 210737, 18 h
Pseudomonas aeruginosa [2] = test: Selectivity index, ratio of MIC for against IMP-4 producing Pseudomonas aeruginosa isolate 209471 to MIC for against IMP-4 producing Pseudomonas aeruginosa isolate 209471 in presence of BPL
Klebsiella pneumoniae [3] = test: Selectivity index, ratio of MIC for against KPC-2 producing Klebsiella pneumoniae isolate 212229 to MIC for against KPC-2 producing Klebsiella pneumoniae isolate 212229 in presence of BPL
Escherichia coli [4] = test: Selectivity index, ratio of MIC for against extended-spectrum beta-lactamase producing Escherichia coli isolate 208687 to MIC for extended-spectrum beta-lactamase producing Escherichia coli isolate 208687 in presence of BPL
Klebsiella pneumoniae [5] = test: Antibacterial activity against KPC-2 producing Klebsiella pneumoniae isolate 212229 after 18 hrs in presence of BPL by CLSI broth microdilution method; details: isolate 212229, 18 h
Procedure, shortened: (§1)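 CLSI broth microdilution against clinical isolates (ESBL E. coli, KPC-2 MDR K. pneumoniae, IMP-4 MDR P. aeruginosa; five per species). Iron limitation: Mueller-Hinton broth supplemented with 16 mg/liter 2,2'-bipyridyl to complex iron and induce iron uptake systems. Read-out: MIC.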

Klebsiella pneumoniae [6] = test: Antibacterial activity against KPC-2 producing Klebsiella pneumoniae isolate 212232 after 18 hrs by CLSI broth microdilution method; details: isolate 212232, 18 h
Klebsiella pneumoniae [7] = test: Antibacterial activity against KPC-2 producing Klebsiella pneumoniae isolate 209735 after 18 hrs in presence of BPL by CLSI broth microdilution method; details: isolate 209735, 18 h; procedure, shortened: as §1
Pseudomonas aeruginosa [8] = test: Antibacterial activity against IMP-4 producing Pseudomonas aeruginosa isolate 207272 after 18 hrs by CLSI broth microdilution method; details: isolate 207272, 18 h
Pseudomonas aeruginosa [9] = test: Antibacterial activity against IMP-4 producing Pseudomonas aeruginosa isolate 207272 after 18 hrs in presence of BPL by CLSI broth microdilution method; details: isolate 207272, 18 h; procedure, shortened: as §1
Escherichia coli [10] = test: Antibacterial activity against extended-spectrum beta-lactamase producing Escherichia coli isolate 208687 after 18 hrs in presence of BPL by CLSI broth microdilution method; details: isolate 208687, 18 h; procedure, shortened: as §1
Escherichia coli [11] = test: Antibacterial activity against extended-spectrum beta-lactamase producing Escherichia coli isolate 106342 after 18 hrs in presence of BPL by CLSI broth microdilution method; details: isolate 106342, 18 h; procedure, shortened: as §1
Klebsiella pneumoniae [12] = test: Antibacterial activity against KPC-2 producing Klebsiella pneumoniae isolate 209735 after 18 hrs by CLSI broth microdilution method; details: isolate 209735, 18 h
Escherichia coli [13] = test: Antibacterial activity against extended-spectrum beta-lactamase producing Escherichia coli isolate 208687 after 18 hrs by CLSI broth microdilution method; details: isolate 208687, 18 h
Pseudomonas aeruginosa [14] = test: Selectivity index, ratio of MIC for against IMP-4 producing Pseudomonas aeruginosa isolate 212886 to MIC for against IMP-4 producing Pseudomonas aeruginosa isolate 212886 in presence of BPL
Klebsiella pneumoniae [15] = test: Antibacterial activity against KPC-2 producing Klebsiella pneumoniae isolate 212229 after 18 hrs by CLSI broth microdilution method; details: isolate 212229, 18 h
Klebsiella pneumoniae [16] = test: Antibacterial activity against KPC-2 producing Klebsiella pneumoniae isolate 212423 after 18 hrs by CLSI broth microdilution method; details: isolate 212423, 18 h
Pseudomonas aeruginosa [17] = test: Antibacterial activity against IMP-4 producing Pseudomonas aeruginosa isolate 209471 after 18 hrs by CLSI broth microdilution method; details: isolate 209471, 18 h
Pseudomonas aeruginosa [18] = test: Antibacterial activity against IMP-4 producing Pseudomonas aeruginosa isolate 208247 after 18 hrs in presence of BPL by CLSI broth microdilution method; details: isolate 208247, 18 h; procedure, shortened: as §1
Pseudomonas aeruginosa [19] = test: Antibacterial activity against IMP-4 producing Pseudomonas aeruginosa isolate 212886 after 18 hrs in presence of BPL by CLSI broth microdilution method; details: isolate 212886, 18 h; procedure, shortened: as §1
Pseudomonas aeruginosa [20] = test: Selectivity index, ratio of MIC for against IMP-4 producing Pseudomonas aeruginosa isolate 207272 to MIC for against IMP-4 producing Pseudomonas aeruginosa isolate 207272 in presence of BPL
Pseudomonas aeruginosa [21] = test: Antibacterial activity against IMP-4 producing Pseudomonas aeruginosa isolate 209321 after 18 hrs by CLSI broth microdilution method; details: isolate 209321, 18 h
Klebsiella pneumoniae [22] = test: Selectivity index, ratio of MIC for against KPC-2 producing Klebsiella pneumoniae isolate 209632 to MIC for against KPC-2 producing Klebsiella pneumoniae isolate 209632 in presence of BPL
Escherichia coli [23] = test: Selectivity index, ratio of MIC for against extended-spectrum beta-lactamase producing Escherichia coli isolate 212648 to MIC for extended-spectrum beta-lactamase producing Escherichia coli isolate 212648 in presence of BPL
Escherichia coli [24] = test: Antibacterial activity against extended-spectrum beta-lactamase producing Escherichia coli isolate 212648 after 18 hrs in presence of BPL by CLSI broth microdilution method; details: isolate 212648, 18 h; procedure, shortened: as §1
Pseudomonas aeruginosa [25] = test: Selectivity index, ratio of MIC for against IMP-4 producing Pseudomonas aeruginosa isolate 209321 to MIC for against IMP-4 producing Pseudomonas aeruginosa isolate 209321 in presence of BPL
Escherichia coli [26] = test: Antibacterial activity against extended-spectrum beta-lactamase producing Escherichia coli isolate 209285 after 18 hrs in presence of BPL by CLSI broth microdilution method; details: isolate 209285, 18 h; procedure, shortened: as §1
Klebsiella pneumoniae [27] = test: Selectivity index, ratio of MIC for against KPC-2 producing Klebsiella pneumoniae isolate 209735 to MIC for against KPC-2 producing Klebsiella pneumoniae isolate 209735 in presence of BPL
Escherichia coli [28] = test: Selectivity index, ratio of MIC for against extended-spectrum beta-lactamase producing Escherichia coli isolate 106342 to MIC for extended-spectrum beta-lactamase producing Escherichia coli isolate 106342 in presence of BPL
Klebsiella pneumoniae [29] = test: Antibacterial activity against KPC-2 producing Klebsiella pneumoniae isolate 212423 after 18 hrs in presence of BPL by CLSI broth microdilution method; details: isolate 212423, 18 h; procedure, shortened: as §1
Klebsiella pneumoniae [30] = test: Selectivity index, ratio of MIC for against KPC-2 producing Klebsiella pneumoniae isolate 212232 to MIC for against KPC-2 producing Klebsiella pneumoniae isolate 212232 in presence of BPL
Pseudomonas aeruginosa [31] = test: Antibacterial activity against IMP-4 producing Pseudomonas aeruginosa isolate 209321 after 18 hrs in presence of BPL by CLSI broth microdilution method; details: isolate 209321, 18 h; procedure, shortened: as §1
Klebsiella pneumoniae [32] = test: Antibacterial activity against KPC-2 producing Klebsiella pneumoniae isolate 209632 after 18 hrs in presence of BPL by CLSI broth microdilution method; details: isolate 209632, 18 h; procedure, shortened: as §1
Escherichia coli [33] = test: Antibacterial activity against extended-spectrum beta-lactamase producing Escherichia coli isolate 212648 after 18 hrs by CLSI broth microdilution method; details: isolate 212648, 18 h
Klebsiella pneumoniae [34] = test: Selectivity index, ratio of MIC for against KPC-2 producing Klebsiella pneumoniae isolate 212423 to MIC for against KPC-2 producing Klebsiella pneumoniae isolate 212423 in presence of BPL
Escherichia coli [35] = test: Selectivity index, ratio of MIC for against Escherichia coli isolate 210737 to MIC for Escherichia coli isolate 210737 in presence of BPL
Escherichia coli [36] = test: Selectivity index, ratio of MIC for against extended-spectrum beta-lactamase producing Escherichia coli isolate 209285 to MIC for extended-spectrum beta-lactamase producing Escherichia coli isolate 209285 in presence of BPL
Escherichia coli [37] = test: Antibacterial activity against Escherichia coli isolate 210737 after 18 hrs in presence of BPL by CLSI broth microdilution method; details: isolate 210737, 18 h; procedure, shortened: as §1
Klebsiella pneumoniae [38] = test: Antibacterial activity against KPC-2 producing Klebsiella pneumoniae isolate 209632 after 18 hrs by CLSI broth microdilution method; details: isolate 209632, 18 h
Escherichia coli [39] = test: Antibacterial activity against extended-spectrum beta-lactamase producing Escherichia coli isolate 209285 after 18 hrs by CLSI broth microdilution method; details: isolate 209285, 18 h
Klebsiella pneumoniae [40] = test: Antibacterial activity against KPC-2 producing Klebsiella pneumoniae isolate 212232 after 18 hrs in presence of BPL by CLSI broth microdilution method; details: isolate 212232, 18 h; procedure, shortened: as §1
Pseudomonas aeruginosa [41] = test: Antibacterial activity against IMP-4 producing Pseudomonas aeruginosa isolate 208247 after 18 hrs by CLSI broth microdilution method; details: isolate 208247, 18 h
Pseudomonas aeruginosa [42] = test: Antibacterial activity against IMP-4 producing Pseudomonas aeruginosa isolate 212886 after 18 hrs by CLSI broth microdilution method; details: isolate 212886, 18 h
Pseudomonas aeruginosa [43] = test: Antibacterial activity against IMP-4 producing Pseudomonas aeruginosa isolate 209471 after 18 hrs in presence of BPL by CLSI broth microdilution method; details: isolate 209471, 18 h; procedure, shortened: as §1
Pseudomonas aeruginosa [44] = test: Selectivity index, ratio of MIC for against IMP-4 producing Pseudomonas aeruginosa isolate 208247 to MIC for against IMP-4 producing Pseudomonas aeruginosa isolate 208247 in presence of BPL
Escherichia coli [45] = test: Antibacterial activity against extended-spectrum beta-lactamase producing Escherichia coli isolate 106342 after 18 hrs by CLSI broth microdilution method; details: isolate 106342, 18 h

- MIC (Escherichia coli [1]): 0.5 µg/mL (≈ 0.814 µM)
- MIC (Klebsiella pneumoniae [5]): 0.125 µg/mL
- MIC (Klebsiella pneumoniae [6]): 1 µg/mL (≈ 1.63 µM)
- MIC (Klebsiella pneumoniae [7]): 4 µg/mL
- MIC (Pseudomonas aeruginosa [8]): 32 µg/mL (≈ 52.1 µM)
- MIC (Pseudomonas aeruginosa [9]): 32 µg/mL
- MIC (Escherichia coli [10]): 0.5 µg/mL
- MIC (Escherichia coli [11]): 1 µg/mL
- MIC (Klebsiella pneumoniae [12]): 16 µg/mL (≈ 26 µM)
- MIC (Escherichia coli [13]): 1 µg/mL (≈ 1.63 µM)
- MIC (Klebsiella pneumoniae [15]): 0.25 µg/mL (≈ 0.407 µM)
- MIC (Klebsiella pneumoniae [16]): 0.5 µg/mL (≈ 0.814 µM)
- MIC (Pseudomonas aeruginosa [17]): 32 µg/mL (≈ 52.1 µM)
- MIC (Pseudomonas aeruginosa [18]): 64 µg/mL
- MIC (Pseudomonas aeruginosa [19]): 32 µg/mL
- MIC (Pseudomonas aeruginosa [21]): 32 µg/mL (≈ 52.1 µM)
- MIC (Escherichia coli [24]): 2 µg/mL
- MIC (Escherichia coli [26]): 0.25 µg/mL
- MIC (Klebsiella pneumoniae [29]): 0.125 µg/mL
- MIC (Pseudomonas aeruginosa [31]): 32 µg/mL
- MIC (Klebsiella pneumoniae [32]): 4 µg/mL
- MIC (Escherichia coli [33]): 2 µg/mL (≈ 3.25 µM)
- MIC (Escherichia coli [37]): 0.25 µg/mL
- MIC (Klebsiella pneumoniae [38]): 4 µg/mL (≈ 6.51 µM)
- MIC (Escherichia coli [39]): 1 µg/mL (≈ 1.63 µM)
- MIC (Klebsiella pneumoniae [40]): 0.25 µg/mL
- MIC (Pseudomonas aeruginosa [41]): 64 µg/mL (≈ 104 µM)
- MIC (Pseudomonas aeruginosa [42]): 32 µg/mL (≈ 52.1 µM)
- MIC (Pseudomonas aeruginosa [43]): 32 µg/mL
- MIC (Escherichia coli [45]): 1 µg/mL (≈ 1.63 µM)
Structure (SMILES): CC(C)C(O/N=C(\C(=O)N[C@@H]1C(=O)N(S(=O)(=O)O)[C@@H]1CN1CCNC1=O)c1csc(N)n1)c1cc(=O)c(O)cn1O (stereo not given in full)
- Selectivity Index (Pseudomonas aeruginosa [2]): 1
- Selectivity Index (Klebsiella pneumoniae [3]): 2
- Selectivity Index (Escherichia coli [4]): 2
- Selectivity Index (Pseudomonas aeruginosa [14]): 1
- Selectivity Index (Pseudomonas aeruginosa [20]): 1
- Selectivity Index (Klebsiella pneumoniae [22]): 1
- Selectivity Index (Escherichia coli [23]): 1
- Selectivity Index (Pseudomonas aeruginosa [25]): 1
- Selectivity Index (Klebsiella pneumoniae [27]): 4
- Selectivity Index (Escherichia coli [28]): 1
- Selectivity Index (Klebsiella pneumoniae [30]): 4
- Selectivity Index (Klebsiella pneumoniae [34]): 4
- Selectivity Index (Escherichia coli [35]): 2
- Selectivity Index (Escherichia coli [36]): 4
- Selectivity Index (Pseudomonas aeruginosa [44]): 1
